High-throughput results as filed in PubChem.
A selection: hits, their analogues and other compounds. The true share with any hit is near 1.8%.
UHRF1 MBD2 ctr: human UHRF1 methylated DNA binding inhibitors. Q96T88. UHRF1 binding to methylated oligo, TR-FRET. inhibition, % at 4.4 µM. actives 0.75% (n = 370,000); in the data active = inhibition above about 21%;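 note: UHRF1 SRA domain binding a hemimethylated CpG hairpin DNA probe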
LEDGF integ inh: blocks HIV-1 LEDGF/p75-dependent DNA integration. TR-FRET IN-LEDGF/p75 DNA integration, Eu/Cy5. inhibition, % at 3.7 µM. actives 0.64% (n = 370,000);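 active = inhibition above the screen-wide mean plus 3 SD, cut at about 13% in these data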;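 note: signal is the Cy5 over europium emission ratio at 671 and 618 nm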
TDP2 absorb: TDP2 (human) inhibition, absorbance primary screen; recombinant TDP2, T5PNP hydrolysis, p-nitrophenol absorbance 415 nm; AID 720702; actives 0.34% (n = 370,000); O95551; inhibition, % at 12.8 µM;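 active = inhibition above the mean of all tested compounds plus 3 SD, set per campaign, cut at about 25% in these data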
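Test system: human TDP2 enzyme; Input: 120 nM TDP2 per well; Buffer or medium: Mg2+-containing Tris-HCl buffer, pH 7.5; Reagent: 5 mM T5PNP; Dosing: 12.8 µM single point, 1% DMSO; Incubation: reaction 2 h, 37 °C; Detection: p-Nitrophenol epi absorbance; Read-out: % inhibition relative to enzyme-containing and enzyme-free wells; Replicates: single well per compound.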
CASP6 VEID inh: blocks human caspase-6 cleavage activity. P55212. purified caspase-6, Z-VEID-R110 cleavage fluorescence. inhibition, % at 12.5 µM. actives 0.53% (n = 350,000). AID 686996;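 active = mean inhibition across replicates at least about 35%, with every replicate also reaching that limit, limit read from the data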
NSD2 inh: blocks human histone methyltransferase NSD2 | O96028 | NSD2 peptide methylation, AlphaScreen, 120 min | actives 0.54% (n = 310,000) | inhibition, % at 12.5 µM; in the data active = inhibition above about 50%
MBD2 DNA inh: inhibitors of human MBD2 binding to methylated oligonucleotide; Q9UBB5; TR-FRET; inhibition, % at 4.4 µM; actives 0.31% (n = 370,000); in the data active = inhibition above about 13%
TDP2 confirm: human TDP2 inhibition, confirmation; shares compounds with TDP2 absorb; inhibition, % at 12.8 µM; recombinant human TDP2, absorbance read-out; actives 22% (n = 1,100); in the data active = inhibition above about 25%
IN multimer up: HIV-1 integrase multimerization activation, counter-screen | activation, % at 7.7 µM | AID 1053131 | actives 17% (n = 2,000) | TR-FRET HIV-1 integrase multimerization, biochemical | shares compounds with LEDGF integ inh; in the data active = activation above about 8.9%
TRFRET interf: optically interferes with TR-FRET readout in LEDGF counter-screen. TR-FRET optical interference counterscreen, HIV-1 IN multimerization. inhibition, % at 7.7 µM. AID 1053135. 2,000 tested, under 10 active. shares compounds with LEDGF integ inh;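 active = inhibition above the mean over all tested compounds plus 3 SD, which no compound reached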
LEDGF integ conf: confirmation of HIV-1 LEDGF/p75-dependent integration inhibitors; shares compounds with LEDGF integ inh; actives 36% (n = 2,000); inhibition, % at 3.7 µM; TR-FRET LEDGF/p75-dependent HIV-1 integration, biochemical; in the data active = inhibition above about 14%
AlphaScreen art: interferes with AlphaScreen signal, flagging NSD2 false positives | shares compounds with NSD2 inh | AlphaScreen artifact counterscreen, preloaded methylated H4 peptide | AC35, µM (highest dose often 10 µM) | actives 9.4% (n = 1,500) | AID 1053174; call rule not given here
Numbers stand for hits; – = inactive; · = no result given; + = active, no number.

SMILES	UHRF1 MBD2 ctr	LEDGF integ inh	TDP2 absorb	CASP6 VEID inh	NSD2 inh	MBD2 DNA inh	TDP2 confirm	AlphaScreen art	others
CCN(CC)CCCNC(=O)c1cc2nc3c(c(C(F)(F)F)n2n1)CCc1ccccc1-3	–	–	–	–	–	–	·	·
COc1ccccc1C(=O)n1nc(-c2cccnc2)nc1NCc1ccccc1	–	–	–	–	–	–	·	·
COc1ccc(/C=C/C(=O)NCCCc2ccccc2)cc1	–	–	–	·	–	–	·	·
CCCNC(=O)N1CC2(C1)[C@@H](c1ccccc1)[C@@H](CO)N2C(=O)C1CC1	·	·	·	–	·	·	·	·
O=C(CS(=O)(=O)Cc1ccccc1)Nc1ccccn1	–	–	–	·	–	–	·	·
COc1ccc(NC(=S)Nc2ccc3nsnc3c2)cc1	–	52	76	·	137	–	80	–	IN multimer up=16;TRFRET interf=–;LEDGF integ conf=74
COc1ccc(NC(=O)CCS(=O)(=O)c2ccc(OC)cc2)cc1	–	–	–	·	–	–	·	·
O=C1/C(=C\c2ccc(O)c(O)c2)C(c2ccccc2)=NN1c1ccccc1	–	19	26	–	·	–	–	·	IN multimer up=24;TRFRET interf=–;LEDGF integ conf=29
O=C1NC(=Nc2ccc3ccccc3c2)S/C1=C/c1ccco1	–	–	–	–	–	–	·	·
CCOc1ccc(NC(=S)Nc2ccc3nsnc3c2)cc1	–	40	72	·	136	–	74	–	IN multimer up=–;TRFRET interf=–;LEDGF integ conf=74
O=C(N[C@H]1CC[C@H](CCNS(=O)(=O)c2cccc(Cl)c2)O[C@@H]1CO)c1ccc(F)cc1	·	·	·	–	·	·	·	·
CCc1nnc(N/N=C/c2ccc(O)c(OC)c2)n1N	–	55	79	–	–	–	–	·	IN multimer up=–;TRFRET interf=–;LEDGF integ conf=–
O=[n+]1cc(-c2ccc(Cl)cc2)n([O-])c2c1CCC2	–	–	–	–	–	–	·	·
COc1ccc2c3c(n(C)c2c1)[C@@H](CO)N(CC1CC1)CC31CN(S(=O)(=O)c2cccs2)C1	·	·	·	–	·	·	·	·
Cc1ccc(CN2CCC[C@]3(N[C@H](c4ccccc4)[C@@H]4C(=O)N(Cc5ccccc5)C(=O)[C@@H]43)C2=O)cc1	–	–	–	–	·	–	·	·
C[C@H](CO)N1C[C@H](C)[C@@H](CN(C)S(=O)(=O)c2ccc(C(F)(F)F)cc2)OCc2ccccc2-c2ccccc2C1=O	·	·	·	–	·	·	·	·
O=C1C=C(N2CCCCC2)c2ccccc2C1=O	–	29	70	100	114	–	85	–	IN multimer up=–;TRFRET interf=–;LEDGF integ conf=67
Nc1ccc2c(c1)C(=O)C(=O)c1ccccc1-2	–	–	98	·	112	–	87	–
Cc1[nH][nH]c(=O)c1C(c1ccc(-c2cccc(C(=O)O)c2)o1)c1c(C)[nH][nH]c1=O	–	–	63	42	+	–	31	–
C[C@H]1CN([C@@H](C)CO)C(=O)c2cc(C#CC3CC3)cnc2O[C@@H]1CN(C)C(=O)c1ccccc1	·	·	·	–	·	·	·	·
N#CCCn1[nH]c(-c2ccccc2)cc1=O	–	27	85	·	–	–	–	·	IN multimer up=–;TRFRET interf=–;LEDGF integ conf=–
Cc1ccccc1CC(=O)N1CCN(C(=O)c2ccco2)CC1	–	–	–	–	–	–	·	·
CC(=O)C1=C(C)OC2(O)c3ccccc3C(=O)C12O (stereo not drawn)	–	–	57	–	90	–	61	–
O=C(NN1C(=O)/C(=C/C=C/c2ccccc2)SC1=S)c1ccncc1	–	–	–	–	–	–	·	·
Cc1[nH][nH]c(=O)c1C(c1c(C)[nH][nH]c1=O)c1cn(Cc2ccccc2Cl)c2ccccc12	23	20	55	·	115	–	34	–	IN multimer up=–;TRFRET interf=–;LEDGF integ conf=–
SMILES	UHRF1 MBD2 ctr	LEDGF integ inh	TDP2 absorb	CASP6 VEID inh	NSD2 inh	MBD2 DNA inh	TDP2 confirm	AlphaScreen art	others
Cc1ccccc1CN1CCN(C(=O)c2ccco2)CC1	–	–	28	–	56	–	–	–
Cc1nc(C)c(-c2csc(Nc3cccc(O)c3)n2)s1	–	–	–	–	–	–	·	·
COc1ccc(NC(=O)Nc2ccc3c(c2)CC(=O)N([C@H](C)CO)C[C@H](C)[C@@H](CN(C)C(=O)Nc2ccc(F)cc2)O3)cc1	·	·	·	–	·	·	·	·
Nn1cnnc1N/N=C/c1ccc(Cl)cc1Cl	–	48	73	–	–	–	–	·	IN multimer up=–;TRFRET interf=–;LEDGF integ conf=–
CC(C)NC(=O)Nc1cccc2c1O[C@@H](CN(C)Cc1ccc(C(=O)O)cc1)[C@@H](C)CN([C@@H](C)CO)C2=O	·	·	·	–	·	·	·	·
C=CCN(CC=C)C(=S)Nc1ccc2nsnc2c1	–	58	72	–	104	–	59	–	IN multimer up=–;TRFRET interf=–;LEDGF integ conf=–
COC(=O)c1cc(C)nc2c1C(=O)C(=O)C=C2N1CCOCC1	–	38	87	83	+	–	89	–	IN multimer up=–;TRFRET interf=–;LEDGF integ conf=78
CC(C)[C@H](NC(=O)C1CCN(S(=O)(=O)c2ccc(F)cc2)CC1)C(=O)N1CCCC1	–	–	–	–	–	–	·	·
CC(=O)C(C(C)=O)C1(O)C(=O)c2ccccc2C1=O	–	–	44	–	104	–	68	–
C[C@@H]1CN([C@H](C)CO)S(=O)(=O)c2ccc(C3=CCCC3)cc2O[C@@H]1CN(C)C(=O)c1cnccn1	·	·	·	–	·	·	·	·
CC(=O)N(/N=C1\Sc2ccccc2C1=O)c1ccccc1C	–	34	63	·	56	–	63	–	IN multimer up=–;TRFRET interf=–;LEDGF integ conf=44
O=C1CC(N2CCOCC2)=NN1c1ccc([N+](=O)[O-])cc1	–	–	65	–	110	–	–	–
CN(C)c1cccc2c(S(=O)(=O)Nc3ccccn3)cccc12	–	19	56	·	58	–	–	–	IN multimer up=–;TRFRET interf=–;LEDGF integ conf=–
O=C(O)c1cccc(Nc2nc(N3CCOCC3)nc(N3CCOCC3)n2)c1	–	–	–	·	–	–	·	·
CC(C)NC(=O)N(C)C[C@@H]1Oc2cc(C#Cc3ccccn3)ccc2S(=O)(=O)N([C@@H](C)CO)C[C@@H]1C	·	·	·	–	·	·	·	·
COC(=O)c1ccc(-c2ccc(C(c3c(C)[nH][nH]c3=O)c3c(C)[nH][nH]c3=O)o2)cc1	–	–	26	40	53	–	25	–
CCCCn1c(NC(=O)c2ccc(Br)o2)c(S(=O)(=O)c2ccccc2)c2nc3ccccc3nc21	–	17	67	·	104	–	–	–	IN multimer up=–;TRFRET interf=–;LEDGF integ conf=21
NS(=O)(=O)c1ccc(NC2=CC(=O)C(=O)c3ccccc32)cc1	–	32	61	68	58	–	63	–	IN multimer up=–;TRFRET interf=–;LEDGF integ conf=62
